From paper PMC9055608 (RSC Advances, 2020) come the findings set out here.

The test system of one experiment is N87. The experiment is described as follows: MTT cell proliferation assay, N87. The format is cell-based, human. The following applies: Homo sapiens, 72 h. In a few lines: (§1)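 ATCC lines grown in DMEM or RPMI-1640 with 10% heat-inactivated FBS and 1% penicillin/streptomycin at 37 °C, 5% CO2. Log-phase cells seeded at about 4000–5000/well and left to adhere 24 h. Sextuplicate wells, 72 h. MTT for 4 h, then DMSO and absorbance. IC50 taken from dose–response curves.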
On the technique in general: Tetrazolium assays rely on reduction of a dye to a coloured formazan, in cell work by metabolically active cells.

In the next experiment the test system is SKMEL-28. Put plainly: MTT cell proliferation assay, SKMEL-28. The experiment is classed as cell-based, human. Particulars: Homo sapiens, SK-MEL-28, 72 h. In a few lines: as §1
Another experiment concerns MCF-7 xenograft tumour. The experiment is described as follows: Pathological tissue sections. The format is in vivo, nude mice. In a few lines: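 Tumour-bearing nude mice were anaesthetised and killed after the 9-day dosing. Heart, liver, spleen, lung, kidney, brain and tumour were fixed in 10% formalin, embedded in paraffin, cut into 4 μm sections and stained with haematoxylin–eosin.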

For the next experiment, the system named is A-549. The experiment is described as follows: MTT cell proliferation assay, A-549. The experiment is classed as cell-based, human. Particulars: Homo sapiens, A549, 72 h. In a few lines: as §1
In experiment [1] the test system is LO2 human normal liver cells. Put plainly: MTT assay, cytotoxicity against normal cell line LO2. The experiment is classed as cell-based. The method, boiled down: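 Cells seeded at about 4000–5000/well and allowed 24 h to adhere. MTT for 4 h, formazan dissolved in DMSO, absorbance read, and inhibition rate per concentration reported.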

Consider `O=C(/C=C/CCc1ccc(O)cc1)/C=C/c1ccc(O)cc1` [DHDK, (1E,4E)-1,7-Bis(4-hydroxyphenyl)hepta-1,4-dien-3-one], for which the results for the IC50 in the experiment with N87, in the experiment on SKMEL-28 and with A-549 were 10.8 ± 0.5 µM, 9.26 ± 0.57 µM and 8.01 ± 0.44 µM, respectively. Besides, the tumour histopathology entry with MCF-7 xenograft tumour (high-dose group, DHDK 40 mg kg^−1) was “A large amount of tumour necrosis with nuclear envelope breakdown and dissolved nucleus”; with MCF-7 xenograft tumour (low-dose group, DHDK 10 mg kg^−1), “A small amount of punctate nucleolysis and a low degree of necrosis”; in the experiment with MCF-7 xenograft tumour (medium-dose group, DHDK 20 mg kg^−1), “point necrosis and dissolved nucleus”. Besides, in experiment [1] (Homo sapiens, read-out: Inhibition rate, LO2, DHDK 0.14 μmol·L^−1), the inhibition at 0.14 µM was 1.36%. For the same compound, in experiment [1] (Homo sapiens, read-out: Inhibition rate, LO2, DHDK 0.42 μmol·L^−1), the inhibition at 0.42 µM is 1.51%. Moreover, the inhibition at 1.26 µM in experiment [1] (Homo sapiens, read-out: Inhibition rate, LO2, DHDK 1.26 μmol·L^−1) amounted to 1.87%. For the same compound, in experiment [1] (Homo sapiens, read-out: Inhibition rate, LO2, DHDK 3.8 μmol·L^−1), the inhibition at 3.8 µM stood at 2.08%. The inhibition at 11.3 µM in experiment [1] (Homo sapiens, read-out: Inhibition rate, LO2, DHDK 11.3 μmol·L^−1) is 2.57%. Besides, the “OD value (mean ± SD)” value in experiment [1] (LO2, DHDK 0.14 μmol·L^−1) is on record as 0.69 ± 0.013; in experiment [1] (LO2, DHDK 0.42 μmol·L^−1) it was 0.68 ± 0.039; in experiment [1] (LO2, DHDK 1.26 μmol·L^−1), 0.68 ± 0.022; in experiment [1] (LO2, DHDK 3.8 μmol·L^−1), 0.68 ± 0.031; in experiment [1] (LO2, DHDK 11.3 μmol·L^−1) it was 0.68 ± 0.0066; in experiment [1] (LO2, DHDK 34.0 μmol·L^−1), 0.67 ± 0.025. This compound also returned an Inhibition rate in experiment [1] (LO2, DHDK 34.0 μmol·L^−1) of 4.17%.

As usually defined, the IC50 is the midpoint of a concentration-inhibition curve. As a reminder, the inhibition is the relative decrease from the control value, in per cent.
